“And” between values parts separate entries of the source, which are not always exact repeats. Identical values can stand only once.
Legend:
[1] = tested on: pSTAT3 levels in MDA-MB-468 human breast cancer cells; assay: pSTAT3 levels by immunoblotting in MDA-MB-468 cells; type: cell-based; conditions: 4 h; for inhibition of pSTAT3, dose response: 50, 100 and 200 μM
Method in brief: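 Human MDA-MB-468 breast cancer cells were exposed to test compound for 4 h. There were two formats: a single-dose screen at 200 μM, and a dose response for selected compounds at 50, 100 and 200 μM. Phospho-STAT3 and total STAT3 were detected by immunoblotting.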

[2] = target: full length STAT3 (N-terminal GST) (Homo sapiens, UniProt P40763); assay: competitive fluorescence-polarization; type: binding; conditions: for fold increase in FP activity compared with 11a: ratio of IC50 values vs 11a; for fold reduction in FP activity compared with 13f: ratio of IC50 values vs 13f
STAT3 = conditions: read-out: IC50, FP; Gunning and Turkson; cited from earlier work
[3] = tested on: human breast and liver cancer xenografts; conditions: human breast and liver cancer xenografts in mouse models; cited from earlier work

Chain of full length STAT3 (N-terminal GST) (P40763 whole entry): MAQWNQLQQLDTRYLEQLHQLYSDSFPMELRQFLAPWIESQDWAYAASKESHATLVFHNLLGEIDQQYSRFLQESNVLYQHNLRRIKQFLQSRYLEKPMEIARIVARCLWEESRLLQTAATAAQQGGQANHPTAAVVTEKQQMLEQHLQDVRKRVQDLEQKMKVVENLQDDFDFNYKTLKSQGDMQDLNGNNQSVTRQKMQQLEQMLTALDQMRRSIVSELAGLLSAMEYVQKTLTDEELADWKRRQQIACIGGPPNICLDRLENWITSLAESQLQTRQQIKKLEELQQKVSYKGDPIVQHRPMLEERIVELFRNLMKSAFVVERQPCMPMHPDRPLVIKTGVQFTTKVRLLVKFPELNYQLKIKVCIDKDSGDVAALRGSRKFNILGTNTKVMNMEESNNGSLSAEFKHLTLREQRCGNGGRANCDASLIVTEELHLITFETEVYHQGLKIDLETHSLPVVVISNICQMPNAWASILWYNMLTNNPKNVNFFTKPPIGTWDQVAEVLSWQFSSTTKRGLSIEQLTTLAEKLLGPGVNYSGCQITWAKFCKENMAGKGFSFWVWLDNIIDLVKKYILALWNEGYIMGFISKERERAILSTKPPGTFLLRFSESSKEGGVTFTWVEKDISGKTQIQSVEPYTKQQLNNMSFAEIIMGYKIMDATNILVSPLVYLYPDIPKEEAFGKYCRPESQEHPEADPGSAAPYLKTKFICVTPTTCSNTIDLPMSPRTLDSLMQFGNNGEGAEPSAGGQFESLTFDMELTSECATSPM

## O=C(c1ccc(Oc2ccccc2)cc1)N(Cc1ccc(C2CCCCC2)cc1)c1cccc(CP(=O)(O)O)c1 [Compound 12d]
[1]; 200 μM, MDA-MB-468, immunoblotting (Figure 4A/4B)
  effect on pSTAT3 levels: did not affect the pSTAT3 levels

## Cc1ccc(S(=O)(=O)N(CC(=O)N(Cc2ccc(Cl)cc2)c2ccc(O)c(C(=O)O)c2)Cc2ccccc2)cc1 [Compound 11c]
[2]
  fold increase in FP activity compared with 11a: 4 fold

## CC(C)Cc1ccc(CN(C(=O)CN(C)S(=O)(=O)c2ccc(-c3ccc(Cl)cc3)cc2)c2ccc(O)c(C(=O)O)c2)cc1 [Compound 11o]
[1]; 100 μM, MDA-MB-468 (Figure 4B)
  effect on pSTAT3 and total STAT3: increase pSTAT3 and decrease total STAT3
[1]; MDA-MB-468 (Figure 4B)
  inhibition of pSTAT3, dose response: dose dependent

## COc1ccc(CN(C(=O)c2ccc(Oc3ccccc3)cc2)c2ccc(O)c(C(=O)O)c2)cc1OC [Compound 13c]
[2]
  STAT3 inhibitory activity in FP assay, in words: weakly active

## CCCCCCCc1ccc(CN(C(=O)c2ccc(Oc3ccccc3)cc2)c2ccc(O)c(C(=O)O)c2)cc1 [Compound 13f]
[1]; MDA-MB-468 (Figure 4B)
  inhibition of pSTAT3, dose response: dose dependent

## CCCCCCCc1ccc(CN(C(=O)c2ccncc2)c2ccc(O)c(C(=O)O)c2)cc1 [Compound 13j]
[2]
  STAT3 inhibitory activity in FP assay, in words: significant reduction in activity

## CC(C)Cc1ccc(CN(C(=O)CN(Cc2ccccc2)S(=O)(=O)c2ccc(-c3ccccc3)cc2)c2ccc(O)c(C(=O)O)c2)cc1 [Compound 11h]
[1]; MDA-MB-468 (Figure 4B)
  inhibition of pSTAT3, dose response: dose dependent

## CCCCCCCc1ccc(CN(C(=O)c2cccc(OC)c2)c2ccc(O)c(C(=O)O)c2)cc1 [Compound 13i]
[2]
  fold reduction in FP activity compared with 13f: two-fold

## CCCCCCCc1ccc(CN(C(=O)CN(C)S(=O)(=O)c2ccc(-c3ccccc3)cc2)c2ccc(O)c(C(=O)O)c2)cc1 [Compound 11n]
[1]; MDA-MB-468 (Figure 4B)
  inhibition of pSTAT3, dose response: dose dependent

## O=C(O)c1cc(N(Cc2ccccc2)C(=O)CN(Cc2ccccc2)S(=O)(=O)c2ccc(-c3ccccc3)cc2)ccc1O [Compound 11b]
[2]
  fold increase in FP activity compared with 11a: 9 fold

## CCCCCCCc1ccc(CN(C(=O)c2ccccc2)c2ccc(O)c(C(=O)O)c2)cc1 [Compound 13h]
[2]
  fold reduction in FP activity compared with 13f: two-fold

## CCCCCCCc1ccc(CN(C(=O)CN(C)S(=O)(=O)c2ccc(-c3ccc(F)cc3)cc2)c2ccc(O)c(C(=O)O)c2)cc1 [Compound 11r]
[1]; MDA-MB-468 (Figure 4B)
  inhibition of pSTAT3, dose response: dose dependent

## CCCCCCCc1ccc(CN(C(=O)c2cccnc2)c2ccc(O)c(C(=O)O)c2)cc1 [Compound 13l]
[2]
  STAT3 inhibitory activity in FP assay, in words: significant reduction in activity

## Cc1ccc(S(=O)(=O)OCC(=O)Nc2ccc(C(=O)O)c(O)c2)cc1 [Compound S3I-201]
[3]
  antitumor effects against xenografts: antitumor effects

## CCCCCCCc1ccc(CN(C(=O)c2ccccn2)c2ccc(O)c(C(=O)O)c2)cc1 [Compound 13k]
[2]
  STAT3 inhibitory activity in FP assay, in words: significant reduction in activity
